{
  "source": "PubChem BioAssay AID651783",
  "about": "(The Scripps Research Institute Molecular Screening Center, 2012)",
  "note": "The campaign covered roughly 2,400 compounds. About 2,000 (83%) were called active.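 How the source made its calls: active means activation above a cutoff set at the run's mean compound activation plus 3 SD (cut at about 39% in these data); inactive means the rest.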 So high a share suggests a set chosen from earlier hits. Not all results are given here.",
  "data": [
    {"molecular_target": "Trace amine-associated receptor 1 (Homo sapiens) (UniProt Q96RJ0)", "sequence (Q96RJ0 whole entry, looked up)": "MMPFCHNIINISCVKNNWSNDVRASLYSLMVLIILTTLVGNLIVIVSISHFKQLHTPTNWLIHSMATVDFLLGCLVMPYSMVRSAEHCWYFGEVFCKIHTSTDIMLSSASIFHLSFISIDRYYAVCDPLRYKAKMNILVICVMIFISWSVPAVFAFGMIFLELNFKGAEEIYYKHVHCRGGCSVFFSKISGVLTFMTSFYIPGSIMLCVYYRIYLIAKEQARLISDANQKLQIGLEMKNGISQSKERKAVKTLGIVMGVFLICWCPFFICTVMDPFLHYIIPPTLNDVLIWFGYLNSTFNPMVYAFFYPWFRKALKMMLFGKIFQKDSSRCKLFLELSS", "test": "human TAAR1 agonists, retest of hits, confirmation, Fluo-8 calcium fluorescence, CHO RD-HGA16 cells (AID 651783);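 further: promiscuous G-alpha-16 overexpression reroutes TAAR1 signalling from cAMP to calcium; peak fluorescence divided by basal pre-compound fluorescence per well; 0% = DMSO wells and 100% = phenethylamine at EC100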", "settings": "CHO RD-HGA16 TAAR1, Fluo-8 calcium fluorescence; at 3 µM; stronger effect = higher value", "outline": "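Test system: RD-HGA16 CHO cells co-expressing hTAAR1 and promiscuous Gα16. Doses: 3 µM single dose. Incubation: Fluo-8 loading 75 min 37 °C and 30 min RT. Technique: Fluo-8 calcium fluorescence, 5 s basal then 140 s kinetic read. Replication: each compound tested in triplicate.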", "values": [
      {"compound": "COc1ccc(Br)cc1CNCCc1cccc(Cl)c1", "activation": "71% (active)"},
      {"compound": "CCCCC(=O)N/N=C/c1c(O)n(CC)c(=S)n(CC)c1=O", "activation": "106% (active)"},
      {"compound": "O=C1NC(=O)N(Cc2ccco2)C(=O)/C1=C\\c1ccc(-c2ccc(F)cc2)o1", "activation": "52.5% (active)"},
      {"compound": "Clc1ccc2nc3c(c(-c4ccccc4)c2c1)CNCC3", "activation": "71% (active)"},
      {"compound": "Cc1cccc(N2C(=O)NC(=O)/C(=C\\c3cnn(-c4ccccc4)c3)C2=O)c1", "activation": "46.7% (active)"},
      {"compound": "CC(Cc1ccccc1)NC=O", "note": "(centres undefined)", "activation": "82.1% (active)"},
      {"compound": "c1ccc(CCNC2CCCCCC2)cc1", "activation": "91.8% (active)"},
      {"compound": "CCC(=NCCc1ccccc1)c1c(O)n(C2CCCCC2)c(=O)[nH]c1=O", "activation": "76.4% (active)"},
      {"compound": "NCC(O)c1ccc(O)cc1", "note": "(centres undefined)", "activation": "88.3% (active)"}
    ]}
  ]
}
